Measurements from ChEMBL document CHEMBL1141552, “Synthesis and antitubercular activity of 7-(R)- and 7-(S)-methyl-2-nitro-6-(S)-(4-(trifluoromethoxy)benzyloxy)-6,7-dihydro-5H-imidazo[2,1-b][1,3]oxazines, analogues of PA-824” (Bioorg Med Chem Lett, 2008).

Legend:
Type in all cases: functional
[1] = system: Mycobacterium tuberculosis; assay: Antitubercular activity against Mycobacterium tuberculosis H37Rv T2 nitroreductase mutant
Summary of the method: (§1)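 Broth dilution MIC99 against Mtb H37Rv (ATCC 27294) and its H37Rv mutants under aerobic conditions. Compound stocks were made in DMSO at 20 mM.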

[2] = system: Mycobacterium tuberculosis; assay: Antitubercular activity against Mycobacterium tuberculosis H37Rv 5A1 nitroreductase mutant; summary of the method: as §1
[3] = system: Mycobacterium tuberculosis; assay: Antitubercular activity against Mycobacterium tuberculosis H37Rv T3 nitroreductase mutant; summary of the method: as §1

Measured: MIC

O=[N+]([O-])c1cn2c(n1)OC[C@@H](OCc1ccc(OC(F)(F)F)cc1)C2 [PRETOMANID]
>100 µM: all assays above

C[C@H]1Oc2nc([N+](=O)[O-])cn2C[C@@H]1OCc1ccc(OC(F)(F)F)cc1
>100 µM: all assays above

C[C@@H]1Oc2nc([N+](=O)[O-])cn2C[C@@H]1OCc1ccc(OC(F)(F)F)cc1
>100 µM: all assays above
